IC50 data for seven compounds are collected here from ChEMBL document CHEMBL2046427, “Nonhematotoxic naphthalene diimide modified by polyamine: synthesis and biological evaluation” (J Med Chem, 2012).

Holding throughout (assay type): functional, cell-based
The subject of one assay is MDA-MB-231. In words: Cytotoxicity against human MDA-MB-231 cells after 48 hrs by MTT assay. Particulars: MDA-MB-231, 48 h. The method, boiled down: (§1)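 MTT conversion assay at 37 °C, 5% CO₂. […] Inhibition relative to untreated cells as 100%; IC50 by linear regression, mean of three independent experiments.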
For the next assay, the system named is HepG2. In words: Cytotoxicity against human HepG2 cells after 48 hrs by MTT assay. As to conditions: HepG2, 48 h. In short, it runs like this: as §1
For a further assay, the system named is K562. Briefly: Cytotoxicity against human K562 cells after 48 hrs by MTT assay. Particulars: K562, 48 h. The method, boiled down:
as §1
(Tetrazolium dyes change colour on reduction, which living cells bring about.)

Another assay has as its system HCT-116. Briefly: Cytotoxicity against human HCT116 cells after 48 hrs by MTT assay. As to conditions: HCT-116, 48 h. The method, boiled down:
as §1

Broadly, the IC50 is the concentration that inhibits the measured activity by half.

Turning to `NCCCCNCCCCNCCCCN1C(=O)c2ccc3c4c(ccc(c24)C1=O)C(=O)N(CCCCNCCCCNCCCCN)C3=O`, the IC50 in the assay with MDA-MB-231 was above 50 µM; in the assay with HepG2, above 50 µM; in the assay with K562, 28 µM.

`NCCCNCCCN1C(=O)c2ccc3c4c(ccc(c24)C1=O)C(=O)N(CCCNCCCN)C3=O`: the concentration for half-maximal inhibition (IC50) was 5.02 µM in the assay on HCT-116, 2.95 µM in the assay with MDA-MB-231, 2.83 µM in the assay with HepG2 and 1.01 µM in the assay with K562.

`NCCCNCCCCNCCCN1C(=O)c2ccc(-c3ccc4c(c3)C(=O)N(CCCNCCCCNCCCN)C4=O)cc2C1=O`: the half-inhibitory concentration (IC50) in the assay with MDA-MB-231 and with HepG2 was above 50 µM each time.

Consider `NCCCNCCCCNCCCN1C(=O)c2cccc3c(-c4ccccc4)ccc(c23)C1=O`, for which the IC50 stood at 14.5 µM in the assay with MDA-MB-231, 15.8 µM with HepG2 and 14.2 µM in the assay on K562.

In the case of `NCCCNCCCCN1C(=O)c2ccc3c4c(ccc(c24)C1=O)C(=O)N(CCCCNCCCN)C3=O`, the IC50 in the assay with MDA-MB-231 was found to be 20.2 µM; in the assay with HepG2, 33.3 µM; in the assay on K562, 21.2 µM.

For `NCCCNCCCNCCCN1C(=O)c2cccc3c(-c4ccccc4)ccc(c23)C1=O`, the figures for the half-maximal inhibitory concentration (IC50) in the assay on MDA-MB-231, with HepG2 and in the assay with K562 were 14.6 µM, 15.6 µM and 14.4 µM, respectively.

As for `NCCCCNCCCCN1C(=O)c2ccc3c4c(ccc(c24)C1=O)C(=O)N(CCCCNCCCCN)C3=O`, the IC50 came to 27.6 µM with MDA-MB-231, 43.8 µM in the assay with HepG2 and 41 µM in the assay on K562.
